pIC50, pKi: −log10 of the molar value.
Tests used:
Trypanosoma brucei [1] = test: In vitro growth Inhibitory activity against LAB 110 Strain of Trypanosoma brucei; type: functional, organism-based
Method in brief: (§1)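 In vitro growth inhibition was run against T. b. brucei LAB EATRO 110 and T. b. rhodesiense KETRI 243, KETRI 243 As-10-3 and KETRI 269. […] ">100" means no appreciable inhibition up to the highest concentration tested.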

Trypanosoma brucei [2] = test: In vitro growth Inhibitory activity against K243 Strain of Trypanosoma brucei.; type: functional, organism-based; method in brief: as §1
[3] = target: T1, Diamine acetyltransferase 1 (Homo sapiens, UniProt P21673); test: Effect of 10 uM on spermine/spermidine-N-acetyltransferase (SSAT) induction in non-SCLC cells; type: cell-based
T1 sequence (P21673 whole entry): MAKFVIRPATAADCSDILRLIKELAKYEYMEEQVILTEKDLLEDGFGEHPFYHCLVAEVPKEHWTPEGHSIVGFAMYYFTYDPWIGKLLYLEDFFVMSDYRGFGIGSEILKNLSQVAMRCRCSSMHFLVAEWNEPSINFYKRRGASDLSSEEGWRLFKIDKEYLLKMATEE
Method in brief: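 NCI H157 non-small-cell lung tumor cells were exposed to 10 μM analogue. SSAT activity was assayed and expressed as pmol product/mg protein/min, then as fold increase over untreated control cells.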

NCI-H157 [4] = test: Effect of exposure of H157 non-SCLC (<10 uM) for 96-h, and accumulation of compound was determined; type: functional, Homo sapiens
[5] = target: T2, Ornithine decarboxylase (Homo sapiens) (UniProt P11926); test: Inhibition of ornithine decarboxylase (ODC); set-up: concentration or dose not given beside the values; conditions: concentration not given here
T2 sequence (whole entry): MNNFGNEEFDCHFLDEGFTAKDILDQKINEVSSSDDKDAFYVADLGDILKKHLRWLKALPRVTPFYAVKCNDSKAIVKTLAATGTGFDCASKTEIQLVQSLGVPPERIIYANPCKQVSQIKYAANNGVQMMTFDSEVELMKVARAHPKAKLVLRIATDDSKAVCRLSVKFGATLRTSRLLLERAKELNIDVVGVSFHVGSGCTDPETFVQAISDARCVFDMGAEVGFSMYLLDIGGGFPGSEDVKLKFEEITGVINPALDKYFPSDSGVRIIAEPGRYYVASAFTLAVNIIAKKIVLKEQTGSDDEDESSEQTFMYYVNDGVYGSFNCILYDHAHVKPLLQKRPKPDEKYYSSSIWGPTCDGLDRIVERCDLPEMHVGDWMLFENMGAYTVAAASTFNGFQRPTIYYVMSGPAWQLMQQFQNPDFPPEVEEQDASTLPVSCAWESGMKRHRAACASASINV

[6] = target: S-adenosylmethionine decarboxylase (Homo sapiens) (UniProt P17707); test: Inhibition of Inhibition of human form of S-adenosyl-methionine decarboxylase enzyme (AdoMet-DC); set-up: concentration or dose not given beside the values; conditions: concentration not given here
NCI-H157 [7] = test: Effect of exposure of H157 non-SCLC to compound (<10 uM) for 96-h, on natural polyamines and accumulation of the compound; Decrease; type: functional, cell-based; conditions: Homo sapiens
Method in brief: (§2)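 H157 non-SCLC cells were treated with 10 μM analogue. Cellular putrescine, spermidine and spermine, plus the intracellular analogue, were quantified and compared with untreated control cells.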

NCI-H157 [8] = test: BENSpm level in NCI H157 non-SCLC tumor cells following 24-h treatment with 10 uM of compound; type: functional, Homo sapiens
Method in brief: (§3)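 NCI H157 non-SCLC cells were exposed to 10 μM analogue alongside untreated controls. Cellular polyamines and analogue were quantified. SSAT activity was assayed in the cells and reported as pmol product/mg protein/min.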

NCI-H157 [9] = test: CHENSpm level in NCI H157 non-SCLC tumor cells following 24-h treatment with 10 uM of compound; type: functional, Homo sapiens; method in brief: as §3
[10] = Compound was evaluated for cytotoxic activity against PC-3, DU145 and LNCaP cell lines; type: functional, Homo sapiens
Method in brief: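 PC-3, DU145 and LNCaP prostate cancer cells were exposed to analogues over 0.1–30 μM for 120 h. Dose–response curves of growth were recorded.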

NCI-H157 [11] = test: Spermine/Spermidine-N1-acetyltransferase activity in NCI H157 non-SCLC tumor cells following 24-h treatment with 10 uM of compound; type: functional, Homo sapiens; method in brief: as §3
NCI-H157 [12] = test: Putrescine level in NCI H157 non-SCLC tumor cells following 24-h treatment with 10 uM of compound; type: functional, Homo sapiens; method in brief: as §3
NCI-H157 [13] = test: Spermidine level in NCI H157 non-SCLC tumor cells following 24-h treatment with 10 uM of compound; type: functional, Homo sapiens; method in brief: as §3
NCH82 [14] = test: In vitro activity against H82 small-cell lung tumor line (SCLC) cultures.; type: functional, cell-based; conditions: Homo sapiens
NCI-H157 [15] = test: In vitro activity against H157 non-small-cell lung tumor line (non-SCLC) cultures.; type: functional, cell-based; conditions: Homo sapiens
NCI-H157 [16] = test: Spermine level in NCI H157 non-SCLC tumor cells following 24-h treatment with 10 uM of compound; type: functional, Homo sapiens; method in brief: as §3
Trypanosoma brucei [17] = test: in vivo inhibition of trypanosomal brucei growth was determined; type: functional, organism-based
NCI-H157 [18] = test: (§4) Effect of exposure of H157 non-SCLC to compound (<10 uM) for 96-h, on natural polyamines and accumulation of the compound; No significant change; type: functional, cell-based; conditions: Homo sapiens
NCI-H157 [19] = test: Antitumor activity was determined against H157 cell line; type: functional, cell-based; conditions: Homo sapiens
Cricetinae gen. sp. = test: […] activity was determined against Leishmania donovani in hamsters; type: functional, Cricetulus griseus
Mus musculus = species on record: Mus musculus; test: […] activity was determined against Leishmania donovani in mice (Mus musculus); type: functional
NCI-H157 [20] = test: Activity against H157 non-SCLC cells in culture; type: functional, cell-based; conditions: Homo sapiens
[21] = target: T1, Diamine acetyltransferase 1; test: Inhibitory activity of compound against SSAT extracted from superinduced H157 cells; type: cell-free
Method in brief: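 SSAT came from crude extracts of superinduced H157 cells and was assayed at saturating spermidine.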

[22] = target: T3, S-adenosylmethionine decarboxylase proenzyme (Rattus norvegicus, UniProt P17708); test: Inhibition of rat liver form of S-adenosyl-methionine decarboxylase enzyme
T3 sequence (P17708 whole entry): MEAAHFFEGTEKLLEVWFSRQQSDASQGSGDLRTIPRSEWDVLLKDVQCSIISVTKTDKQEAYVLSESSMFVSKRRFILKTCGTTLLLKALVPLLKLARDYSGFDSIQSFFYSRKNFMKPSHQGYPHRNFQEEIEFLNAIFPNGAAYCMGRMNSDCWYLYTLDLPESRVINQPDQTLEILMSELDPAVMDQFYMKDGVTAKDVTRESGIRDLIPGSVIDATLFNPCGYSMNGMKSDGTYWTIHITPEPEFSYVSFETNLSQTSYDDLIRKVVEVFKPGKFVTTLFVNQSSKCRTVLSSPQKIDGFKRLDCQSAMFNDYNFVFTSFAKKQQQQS

Trypanosoma brucei [23] = test: in vivo growth inhibition of Trypanosoma brucei was determined; type: functional, organism-based
NCH82 [24] = test: Cytokinetic effects on H82 small-cell lung tumor line (SCLC) after 96-h treatment; type: functional, Homo sapiens
NCI-H157 [25] = test: as §4; type: functional, cell-based; conditions: Homo sapiens; method in brief: as §2; remark: listed apart in the source
[26] = Half-life period in liver tissues; type: ADME, tissue-based
Spermine synthase = target: T4, Spermine synthase (Homo sapiens, UniProt P52788); test: Inhibitory activity against spermine synthase
T4 sequence (P52788 whole entry): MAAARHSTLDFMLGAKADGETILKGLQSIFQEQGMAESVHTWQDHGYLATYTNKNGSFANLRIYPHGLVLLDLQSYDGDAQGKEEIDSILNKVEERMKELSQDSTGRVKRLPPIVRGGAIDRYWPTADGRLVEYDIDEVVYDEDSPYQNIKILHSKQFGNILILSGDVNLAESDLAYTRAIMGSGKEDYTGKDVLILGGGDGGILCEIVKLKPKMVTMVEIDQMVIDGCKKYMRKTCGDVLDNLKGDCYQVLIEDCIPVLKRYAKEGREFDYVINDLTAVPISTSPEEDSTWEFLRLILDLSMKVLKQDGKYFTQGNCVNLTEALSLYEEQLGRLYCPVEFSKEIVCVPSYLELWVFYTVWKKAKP

SMILES	Induction [3]	Amount (NCI-H157 [4])	inhibition [5] [%]	Effect on polyamine pools (NCI-H157 [7])	other results
CCNCCCN[C@H]1C=C[C@@H](N)CCC1					pIC50 (Trypanosoma brucei [1]): < 4.00; pIC50 (Trypanosoma brucei [2]): < 4.00
CCNCCCCNCCCNCC	> 50	>20 nM (mg of protein)-1	> 50	Decrease	inhibition [6]: < 50%
CCNCCCNCCCNC1CCCCCC1	> 50		< 50	Decrease	
CCNCCCNCCCNCCCNCC1CCCCCC1	0	>20 nM (mg of protein)-1	< 50	Decrease	Polyamine level (NCI-H157 [8]): 0; Polyamine level (NCI-H157 [9]): 14.66; CC [10]: 30 µM; Activity (NCI-H157 [11]): 781 (pM of product) min-1 (mg of protein)-1; inhibition [6]: < 50%; Polyamine level (NCI-H157 [12]): 4.28; Polyamine level (NCI-H157 [13]): 6.44; pIC50 (NCH82 [14]): 6.15; pIC50 (NCI-H157 [15]): 6.40; Polyamine level (NCI-H157 [16]): 15.97
C[S+](C[C@@H]1O[C@H](n2cnc3c(N)ncnc32)[C@@H](O)[C@H]1O)C1C=CC(N)C1 (stereo partly specified)					pIC50 (Trypanosoma brucei [17]): 5.28
CCNCCCN[C@@H]1CCC[C@H](N)CC1					pIC50 (Trypanosoma brucei [1]): < 4.00; pIC50 (Trypanosoma brucei [2]): < 4.00
C(CCCNCCCNCC1CCCCCC1)CCCNCCCNCC1CCCCCC1	0				NC (NCI-H157 [18]): No significant change
CCNCCCNCCCNCCCNC1CCCCCC1	> 500	>20 nM (mg of protein)-1		Decrease	
CCNCCCNCCCNCCCN1CCCCCC1	> 500			Decrease	
c1ccc(CNCCCNCCCCCCCNCCCNCc2ccccc2)cc1					pIC50 (NCI-H157 [19]): 6.30; ED50 (Cricetinae gen. sp.): 1 mg/kg; pIC50 (NCH82 [14]): 5.77; pIC50 (NCI-H157 [15]): 6.30; ED50 (Mus musculus): 2.5 mg/kg
N[C@@H]1C=C[C@H](NCCCNCC2CC2)C1					pIC50 (Trypanosoma brucei [1]): < 4.00; pIC50 (Trypanosoma brucei [2]): < 4.00
C#CCNCCCNCCCNCCCNCC	> 500		< 50	Decrease	pIC50 (NCI-H157 [20]): 5.96; pIC50 [21]: 4.40
NC/C=C\NC[C@@H]1O[C@H](n2cnc3c(N)ncnc32)[C@@H](O)[C@H]1O					pKi [22]: 6.25
C[S+](C[C@@H]1O[C@H](n2cnc3c(N)ncnc32)[C@@H](O)[C@H]1O)C1C=CC(ON)C1 (stereo partly specified)					pIC50 (Trypanosoma brucei [23]): 6.05
CCNCCCNCCCN1CCCCCC1	< 50				Effect (NCH82 [24]): 0; Effect on polyamine pools (NCI-H157 [25]): No significant change
CCNCCCNCCCNCCCNCC1CCC(Br)CC1 (stereo unspecified)	< 50	>20 nM (mg of protein)-1	< 50	Decrease	inhibition [6]: < 50%
CCNCCCNCCCNCCCNCC1CCCC1	> 500	>20 nM (mg of protein)-1	> 50	Decrease	inhibition [6]: > 50%
CCNCCCNCCCNCC1CCCCCC1	> 500	>20 nM (mg of protein)-1		Decrease	
CCNCCCNCCCNCCCNCC1CCC1	> 500	>20 nM (mg of protein)-1	> 50	Decrease	
CCNCCCNCCCCCCCNCCCNCC1CCCCCC1	0	<20 nM (mg of protein)-1	< 50		inhibition [6]: < 50%; NC (NCI-H157 [18]): No significant change
CCNCCCNCCCNCCCO	> 500	>20 nM (mg of protein)-1	< 50	Decrease	Effect (NCH82 [24]): 0; inhibition [6]: < 50%
CCNCCCCNCCCCNCCCCNCC [DIETHYLHOMOSPERMINE]					half-life [26]: 15.4 days
NCCCNCCCCCC(CCN)SC[C@H]1O[C@@H](n2cnc3c(N)ncnc32)[C@H](O)[C@@H]1O (stereo partly specified)					pIC50 (Spermine synthase): 7.70
CCNCCCNCCCNCCCNCC1CCCCC1	< 50	>20 nM (mg of protein)-1	< 50	Decrease	inhibition [6]: < 50%
